The text below walks through data of article PMC11210309 (Science Advances, 2021).

Data set [1] concerns Notch signaling. In words: Western blot of cleaved NOTCH1 and HES1 during hIEC differentiation. In kind it is cell-based, human. The conditions noted are these: single treatment with VPA, 1 mM (Fig. 1F). For orientation: Immunoblotting shows a protein as a band on a membrane.
Data set [2] concerns β-catenin. In words: Western blot of β-catenin during hIEC differentiation. The conditions noted are these: differentiation of hIEC progenitors, 2 μM Wnt-C59 (Fig. 1F). In kind it is cell-based, human. Put shortly: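 hIEC progenitors are kept on 1% Matrigel in DMEM/F12 with EGF, R-spondin1 and insulin. They are seeded at 1.34 × 10^5 cells/cm2 on 1% Matrigel-coated Transwell inserts with 10 μM Y-27632 until near confluence. They are then switched to DMEM/F12 with EGF (100 ng/ml), 2 μM Wnt-C59, 1 mM VPA, 2% FBS, 2% B27, 1% N2, 2 mM l-glutamine, 1% NEAA and 15 mM Hepes.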

Data set [3] is described as follows: Apical-to-basolateral permeability. The conditions noted are these: human, Caco-2.
Data set [4] in a line: Apical-to-basolateral permeability. The conditions noted are these: human.
Data set [5] relates to hIECs. In words: qPCR of intestinal marker genes in compound-treated hIECs. In kind it is cell-based, human. The conditions noted are these: compound-treated hIECs in 2D culture (Fig. 1C). Background: Quantitative PCR measures a nucleic acid by following its amplification.

Where only a bound is given, the exact number is not on record here.

Regarding `CCCC(CCC)C(=O)O` [VPA, valproic acid], the “Notch signaling (cleaved NOTCH1 and HES1)” value in data set [1] is on record as “notable enhancement”.

As to `Cc1cc(-c2ccc(CC(=O)Nc3ccc(-c4cccnc4)cc3)cc2)ccn1` [WNT C-59], the “Expression of β-catenin” value in data set [2] is recorded as “specifically inhibited”.

For orientation: Papp A→B means how fast a substance crosses the layer from the apical side. Turning to `O=C(O)Cc1ccccc1Nc1c(Cl)cccc1Cl` [diclofenac], the Papp A→B at 2 h turned out to be 36.4 ± 1.13 ×10⁻⁶ cm/s in data set [3] and 12.5 ± 2.65 ×10⁻⁶ cm/s in data set [4].

As to `CC[C@H]1OC(=O)[C@H](C)[C@@H](O[C@H]2C[C@@](C)(OC)[C@@H](O)[C@H](C)O2)[C@H](C)[C@@H](O[C@@H]2O[C@H](C)C[C@H](N(C)C)[C@H]2O)[C@](C)(O)C[C@@H](C)C(=O)[C@H](C)[C@@H](O)[C@]1(C)O` [erythromycin], the Papp A→B at 2 h is < 0.3 ×10⁻⁶ cm/s in data set [3] and 4.95 ± 0.14 ×10⁻⁶ cm/s in data set [4].

For `COCCc1ccc(OCC(O)CNC(C)C)cc1` (centres unmarked) [metoprolol], the values for the Papp A→B at 2 h in data set [3] and in data set [4] were 35.5 ± 1 ×10⁻⁶ cm/s and 13.8 ± 0.74 ×10⁻⁶ cm/s, respectively.

Turning to `CC(C)NCC(O)COc1cccc2ccccc12` (centres unmarked) [propranolol], the Papp A→B at 2 h in data set [3] turned out to be 29.1 ± 0.97 ×10⁻⁶ cm/s; in data set [4] it was 13.1 ± 1.25 ×10⁻⁶ cm/s.

Take `CNC(=C[N+](=O)[O-])NCCSCc1ccc(CN(C)C)o1` [ranitidine]: the apical-to-basolateral permeability (Papp A→B) at 2 h came out at 1.16 ± 0.09 ×10⁻⁶ cm/s in data set [3] and 11.6 ± 0.92 ×10⁻⁶ cm/s in data set [4].

Turning to “Insulin: acts in the intestinal epithelium via the insulin receptor; component of hIEC medium 1”, in data set [5], the “Differentiation into absorptive cells (VIL1 and ANPEP expression)” value is reported as “specifically increased”.

B1: R-spondin 1: an agonist of Wnt signaling (protein, UniProt Q2MKA7 21-263, looked up)
R-spondin-1: SRGIKGKRQRRISAEGSQACAKGCELCSEVNGCLKCSPKLFILLERNDIRQVGVCLPSCPPGYFDARNPDMNKCIKCKIEHCEACFSHNFCTKCKEGLYLHKGRCYPACPEGSSAANGTMECSSPAQCEMSEWSPWGPCSKKQQLCGFRRGSEERTRRVLHAPVGDHAACSDTKETRRCTVRRVPCPEGQKRRKGGQGRRENANRNLARKESKEAGAGSRRRKGQQQQQQQGTVGPLTSAGPA
As for B1, the “Expression of markers of major intestinal cell types (ISCs, enterocytes, secretory lineage cells)” value in data set [5] was “induced”.
